Measurements: PMC9064899 (The FEBS journal, 2021)
Changes are numbered by the printed parent chain. pEC50: −log10 of the molar value. Blank lines part the entries; values can stand above or below the compound they belong to.

Key:
UBIAD1 = target: T1, UBIAD1 (Homo sapiens, UniProt Q9Y5Z9); test: UBIAD1 activity with exogenous isoprenyl pyrophosphates in statin-blocked cells; assay type: cell-based; settings: 1 μM vitamin K3, 10 μM atorvastatin or simvastatin, 20 μM GPP, FPP or GGPP
T1 sequence (Q9Y5Z9 1-338): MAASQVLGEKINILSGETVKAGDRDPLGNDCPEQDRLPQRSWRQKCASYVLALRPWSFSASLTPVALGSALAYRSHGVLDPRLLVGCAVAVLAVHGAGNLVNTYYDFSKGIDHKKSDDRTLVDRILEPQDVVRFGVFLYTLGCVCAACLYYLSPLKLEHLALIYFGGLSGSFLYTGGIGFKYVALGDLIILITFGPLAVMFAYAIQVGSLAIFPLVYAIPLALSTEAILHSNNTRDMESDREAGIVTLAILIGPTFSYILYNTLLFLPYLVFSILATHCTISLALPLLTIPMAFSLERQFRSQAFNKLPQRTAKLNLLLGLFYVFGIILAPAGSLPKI
Outline: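 FIXgla-PC/HEK293 reporter cells were pre-incubated for 12 h with 10 μM atorvastatin or simvastatin to block endogenous isoprenyl pyrophosphate. Medium then contained 1 μM vitamin K3, statin (10 μM) and 20 μM GPP, FPP or GGPP as side-chain substrate. Carboxylated FIXgla-PC was quantified by ELISA and normalized to GGPP (100%). Mean ± SD, n=3 independent experiments.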

UBIAD1 K181A = target: T2, UBIAD1 K181A (Homo sapiens, UniProt Q9Y5Z9, K181A); test: GGPP recognition by UBIAD1 variant; assay type: cell-based; settings: 1 μM vitamin K3, statin-blocked mevalonate pathway
T2 sequence (Q9Y5Z9 1-338 K181A): T1 sequence (Q9Y5Z9 1-338) with K181A
Outline: (§1)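 Ubiad1-knockout FIXgla-PC/HEK293 cells were transiently transfected with wild-type or mutant UBIAD1. At 24 h they were pre-treated with 10 μM atorvastatin for 3 h. They were then given 1 μM vitamin K3, 10 μM atorvastatin and increasing GGPP for 24 h. Carboxylated FIXgla-PC was read by ELISA, and GGPP EC50 came from a curve fit. Mean ± SD.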

UBIAD1 G186R = target: T3, UBIAD1 G186R (Homo sapiens, UniProt Q9Y5Z9, G186R); test: GGPP recognition by UBIAD1 variant; assay type: cell-based; settings: 1 μM vitamin K3, statin-blocked mevalonate pathway
T3 sequence (Q9Y5Z9 1-338 G186R): T1 sequence (Q9Y5Z9 1-338) with G186R
Outline: as §1

[1] = test system: UBIAD1-deficient FIXgla-PC/HEK293 reporter cells; test: VKD carboxylation of FIXgla-PC supported by K vitamins in UBIAD1-knockout cells; assay type: cell-based, human; settings: for support of VKD carboxylation of reporter protein: UBIAD1-deficient (knockout) FIXgla-PC/HEK293 cells
Outline: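 Ubiad1-knockout FIXgla-PC/HEK293 reporter cells were cultured for 24 h with increasing concentrations of vitamin K1, MK-4, vitamin K3, or menaquinones with 1–4 or 7 isoprene units. K vitamin stocks were made in polyethoxylated castor oil. Carboxylated FIXgla-PC was determined by ELISA, and half-maximal stimulation concentration (EC50) came from curve fitting. Mean ± SD.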

[2] = test system: FIXgla-PC/HEK293 reporter cells; test: VKD carboxylation of reporter protein FIXgla-PC supported by K vitamins; assay type: cell-based, human; settings: intact FIXgla-PC/HEK293 cells, 0.015 nM to 1000 nM, 24 hours
Outline: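 Intact FIXgla-PC/HEK293 cells (stable reporter: protein C with factor IX Gla domain) were grown in DMEM/F12 with 10% FBS. They were incubated for 24 h with vitamin K1, MK-4, vitamin K3 or MK-1/2/3/4/7 at 0.015 nM to 1000 nM, from stocks in polyethoxylated castor oil. Carboxylated reporter was measured by ELISA (anti-carboxylated FIXgla capture, HRP anti-protein C, ABTS).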

mutant zebrafish = settings: L65Q mutant zebrafish; cited from earlier work
[3] = test system: FIXgla-PC/HEK293 reporter cells; test: Inhibition of vitamin K3-supported VKD carboxylation; assay type: cell-based, human; settings: 1 μM vitamin K3 as substrate, 24 hours
Outline: (§2)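 HEK293 cells stably expressing FIXgla-PC (protein C whose Gla domain is replaced by that of factor IX), grown in DMEM/F12 with 10% FBS. Vitamin K stocks are made in polyethoxylated castor oil. Cells are cultured with vitamin K for 24 h. The medium is collected and used directly in an ELISA for carboxylated FIXgla-PC, with an anti-carboxylated FIX Gla-domain mAb, HRP anti-protein C and ABTS substrate.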

[4] = test system: FIXgla-PC/HEK293 reporter cells; test: Inhibition of vitamin K1-supported VKD carboxylation; assay type: cell-based, human; settings: 5 μM vitamin K1 as substrate, 24 hours
Outline: as §2

kidneys = kidneys of atorvastatin-treated mice; cited from earlier work

- support of VKD carboxylation as side chain source (UBIAD1): support VKD carboxylation
Structure (SMILES): CC(C)=CCC/C(C)=C/CC/C(C)=C/COP(=O)(O)OP(=O)(O)O [FPP, farnesyl pyrophosphate]

- support of VKD carboxylation as side chain source (UBIAD1): support VKD carboxylation
- increase of EC50 value of GGPP vs wild-type (UBIAD1 K181A): 5 fold
- increase of EC50 value of GGPP vs wild-type (UBIAD1 G186R): 5 fold
Structure (SMILES): CC(C)=CCC/C(C)=C/CC/C(C)=C/CC/C(C)=C/COP(=O)(O)OP(=O)(O)O [GGPP, geranylgeranyl pyrophosphate]

- support of VKD carboxylation as side chain source (UBIAD1): support VKD carboxylation
Structure (SMILES): CC(C)=CCC/C(C)=C/COP(=O)(O)OP(=O)(O)O [GPP, geranyl pyrophosphate]

Structure (SMILES): CC(C)=CCC1=C(C)C(=O)c2ccccc2C1=O [MK-1]
- support of VKD carboxylation of reporter protein [1]: unable to support VKD carboxylation

Structure (SMILES): CC(C)=CCC/C(C)=C/CC/C(C)=C/CC/C(C)=C/CC1=C(C)C(=O)c2ccccc2C1=O [MK-4, menaquinone-4]
- support of VKD carboxylation of reporter protein [2]: efficiently support VKD carboxylation
- support of VKD carboxylation of reporter protein [1]: efficiently support VKD carboxylation
- rescue of the vascular phenotype (mutant zebrafish): 58%

Structure (SMILES): CC(C)=CCC/C(C)=C/CC/C(C)=C/CC/C(C)=C/CC/C(C)=C/CC/C(C)=C/CC/C(C)=C/CC1=C(C)C(=O)c2ccccc2C1=O [MK-7]
- support of VKD carboxylation of reporter protein [2]: efficiently support VKD carboxylation
- carboxylation efficiency relative to MK-4 ([1]; MK-7 higher than MK-4): about 3 fold
- pEC50 ([1]; read-out: EC50 (half-maximal stimulation concentration) of K vitamins for VKD carboxylation, UBIAD1-deficient FIXgla-PC/HEK293 cells): 8.64

Structure (SMILES): CC(C)c1c(C(=O)Nc2ccccc2)c(-c2ccccc2)c(-c2ccc(F)cc2)n1CC[C@@H](O)C[C@@H](O)CC(=O)O [atorvastatin]
- inhibition of VKD carboxylation [3]: dose-response inhibition of VKD carboxylation
- effect on vitamin K1-supported carboxylation [4]: do not affect vitamin K1-supported carboxylation
- reduction of MK-4 production (kidneys): ~ 45%

Structure (SMILES): CCC(C)(C)C(=O)O[C@H]1C[C@@H](C)C=C2C=C[C@H](C)[C@H](CC[C@@H]3C[C@@H](O)CC(=O)O3)[C@H]21 [simvastatin]
- inhibition of VKD carboxylation [3]: dose-response inhibition of VKD carboxylation
- effect on vitamin K1-supported carboxylation [4]: do not affect vitamin K1-supported carboxylation

Structure (SMILES): CC1=C(C/C=C(\C)CCC[C@H](C)CCC[C@H](C)CCCC(C)C)C(=O)c2ccccc2C1=O [vitamin K1, phylloquinone]
- support of VKD carboxylation of reporter protein [1]: efficiently support VKD carboxylation
- rescue of the vascular phenotype (mutant zebrafish): 6%
